Measurements taken from ChEMBL document CHEMBL2029262, “Receptor-ligand interaction-based virtual screening for novel Eg5/kinesin spindle protein inhibitors” (J Med Chem, 2012).
Active and inactive are the calls of the source. The rule behind the calls is not given here.

Experiments:
HeLa [1] = assay: Induction of monoastral spindle formation in human HeLa cells at 25 uM after 8 hrs by immunofluorescence assay; type: functional, cell-based
In short: (§1)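 HeLa cells grown in D-MEM with 10% fetal calf serum on poly-D-lysine-coated coverslips and allowed to adhere at least 36 h. Compounds were diluted in medium from 25 mM DMSO stocks and applied for 8 h. Cells were fixed in 2% paraformaldehyde, permeabilized with 0.2% Triton X-100, and stained for β-tubulin and centromeres, with DAPI for DNA. Mitotic cells with monoastral versus bipolar spindles were counted by epifluorescence microscopy.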

[2] = molecular target: T1, Kinesin-like protein KIF11 (Homo sapiens, UniProt P52732); assay: (§2) Inhibition of Eg5 ATPase activity by pyruvate kinase/lactate dehydrogenase-linked assay
T1 sequence (P52732 whole entry): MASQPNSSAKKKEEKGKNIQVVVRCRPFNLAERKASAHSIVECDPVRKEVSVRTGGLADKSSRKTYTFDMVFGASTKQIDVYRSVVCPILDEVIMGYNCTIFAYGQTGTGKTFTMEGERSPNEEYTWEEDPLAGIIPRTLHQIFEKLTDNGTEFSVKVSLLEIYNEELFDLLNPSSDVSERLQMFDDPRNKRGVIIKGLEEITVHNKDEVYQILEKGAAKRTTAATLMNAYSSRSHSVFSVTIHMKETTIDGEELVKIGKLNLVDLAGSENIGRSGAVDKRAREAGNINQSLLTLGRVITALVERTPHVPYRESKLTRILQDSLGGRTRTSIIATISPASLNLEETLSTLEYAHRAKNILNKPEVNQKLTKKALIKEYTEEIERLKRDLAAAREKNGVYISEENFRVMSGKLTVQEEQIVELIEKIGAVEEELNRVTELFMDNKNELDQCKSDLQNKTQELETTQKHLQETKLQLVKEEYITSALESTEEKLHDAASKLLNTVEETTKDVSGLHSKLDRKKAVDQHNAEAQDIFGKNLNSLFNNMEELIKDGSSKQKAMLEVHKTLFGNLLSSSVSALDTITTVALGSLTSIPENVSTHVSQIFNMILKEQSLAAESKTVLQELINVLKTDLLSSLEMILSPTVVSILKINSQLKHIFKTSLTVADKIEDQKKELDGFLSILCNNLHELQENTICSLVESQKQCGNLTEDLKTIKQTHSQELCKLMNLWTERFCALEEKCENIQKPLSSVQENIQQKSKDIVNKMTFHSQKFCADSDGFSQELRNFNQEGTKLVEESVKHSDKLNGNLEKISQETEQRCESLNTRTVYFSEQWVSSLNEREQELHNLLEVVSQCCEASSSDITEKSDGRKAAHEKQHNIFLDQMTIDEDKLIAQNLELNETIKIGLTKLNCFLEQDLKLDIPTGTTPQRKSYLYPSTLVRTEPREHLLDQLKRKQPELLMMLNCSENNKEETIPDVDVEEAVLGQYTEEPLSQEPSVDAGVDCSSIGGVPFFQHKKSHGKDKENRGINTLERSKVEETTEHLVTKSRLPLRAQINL
In short: (§3)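 Basal steady-state ATPase of 200 nM Eg5 2–368, measured by pyruvate kinase/lactate dehydrogenase coupling in ACES buffer pH 6.9 with Mg acetate, EGTA, EDTA and β-mercaptoethanol, at 25 °C with up to 2.0% DMSO. STLC was the positive control. Each concentration was run in triplicate and reported as mean ± SD to give IC50.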

[3] = molecular target: T2, Kinesin-like protein KIF11 (Homo sapiens) (UniProt P52732); assay: as §2; design: concentration or dose not given beside the values; in short: as §3
T2 sequence (whole entry): T1 sequence (P52732 whole entry)

HT-29 = assay: Growth inhibition of human HT-29 cells after 2 days by MTT assay; type: functional
In short: (§4)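 DU145 or HT29 cells in RPMI 1640 with 10% heat-inactivated FBS, 37 °C, 5% CO2. Seeded at 3 × 10^3 cells/well, exposed to a range of compound concentrations in duplicate for two days. Read-out was MTT-type tetrazolium dye for up to 4 h, overnight solubilization of formazan, then OD at 570 nm. GI50 was derived.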

[4] = molecular target: T3, Kinesin heavy chain isoform 5A (Homo sapiens, UniProt Q12840); assay: Inhibition of human Kif5A ATPase activity by pyruvate kinase/lactate dehydrogenase-linked assay
T3 sequence (Q12840 whole entry): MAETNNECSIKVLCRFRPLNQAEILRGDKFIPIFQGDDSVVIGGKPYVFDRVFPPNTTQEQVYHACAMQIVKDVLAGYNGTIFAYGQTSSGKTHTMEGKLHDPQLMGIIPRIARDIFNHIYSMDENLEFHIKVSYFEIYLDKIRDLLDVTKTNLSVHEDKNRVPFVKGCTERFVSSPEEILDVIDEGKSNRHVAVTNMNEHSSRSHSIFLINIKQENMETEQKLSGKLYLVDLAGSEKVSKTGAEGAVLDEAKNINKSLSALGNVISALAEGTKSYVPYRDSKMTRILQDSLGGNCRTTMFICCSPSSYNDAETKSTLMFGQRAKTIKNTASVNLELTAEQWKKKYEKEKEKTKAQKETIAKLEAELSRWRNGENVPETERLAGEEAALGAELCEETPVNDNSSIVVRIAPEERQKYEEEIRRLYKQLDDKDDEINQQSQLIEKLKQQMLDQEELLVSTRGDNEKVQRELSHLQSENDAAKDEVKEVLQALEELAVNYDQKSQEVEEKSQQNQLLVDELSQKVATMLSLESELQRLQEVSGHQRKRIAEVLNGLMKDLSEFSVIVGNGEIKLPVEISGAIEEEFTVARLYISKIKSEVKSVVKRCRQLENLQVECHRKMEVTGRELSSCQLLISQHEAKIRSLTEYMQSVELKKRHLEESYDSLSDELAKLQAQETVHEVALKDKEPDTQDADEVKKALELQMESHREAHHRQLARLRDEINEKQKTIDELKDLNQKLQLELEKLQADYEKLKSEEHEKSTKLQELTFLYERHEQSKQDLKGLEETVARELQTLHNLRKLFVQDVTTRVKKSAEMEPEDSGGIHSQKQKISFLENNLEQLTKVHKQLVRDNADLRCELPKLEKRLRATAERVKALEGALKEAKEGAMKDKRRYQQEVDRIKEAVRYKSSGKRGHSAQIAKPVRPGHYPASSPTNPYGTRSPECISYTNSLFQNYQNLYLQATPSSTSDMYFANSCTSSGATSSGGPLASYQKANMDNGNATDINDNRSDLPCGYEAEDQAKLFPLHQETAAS
In short: (§5)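 HsKif5A or HsKif5C ATPase measured with the same pyruvate kinase/lactate dehydrogenase-linked format, at 25 °C in ACES buffer pH 6.9 with up to 2.0% DMSO. Concentrations were run in triplicate.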

DU-145 [5] = assay: Growth inhibition of human DU145 cells after 2 days by MTT assay; type: functional; in short: as §4
[6] = molecular target: T4, Kinesin heavy chain isoform 5C (Homo sapiens, UniProt O60282); assay: Inhibition of human Kif5C ATPase activity by pyruvate kinase/lactate dehydrogenase-linked assay; in short: as §5
T4 sequence (O60282 whole entry): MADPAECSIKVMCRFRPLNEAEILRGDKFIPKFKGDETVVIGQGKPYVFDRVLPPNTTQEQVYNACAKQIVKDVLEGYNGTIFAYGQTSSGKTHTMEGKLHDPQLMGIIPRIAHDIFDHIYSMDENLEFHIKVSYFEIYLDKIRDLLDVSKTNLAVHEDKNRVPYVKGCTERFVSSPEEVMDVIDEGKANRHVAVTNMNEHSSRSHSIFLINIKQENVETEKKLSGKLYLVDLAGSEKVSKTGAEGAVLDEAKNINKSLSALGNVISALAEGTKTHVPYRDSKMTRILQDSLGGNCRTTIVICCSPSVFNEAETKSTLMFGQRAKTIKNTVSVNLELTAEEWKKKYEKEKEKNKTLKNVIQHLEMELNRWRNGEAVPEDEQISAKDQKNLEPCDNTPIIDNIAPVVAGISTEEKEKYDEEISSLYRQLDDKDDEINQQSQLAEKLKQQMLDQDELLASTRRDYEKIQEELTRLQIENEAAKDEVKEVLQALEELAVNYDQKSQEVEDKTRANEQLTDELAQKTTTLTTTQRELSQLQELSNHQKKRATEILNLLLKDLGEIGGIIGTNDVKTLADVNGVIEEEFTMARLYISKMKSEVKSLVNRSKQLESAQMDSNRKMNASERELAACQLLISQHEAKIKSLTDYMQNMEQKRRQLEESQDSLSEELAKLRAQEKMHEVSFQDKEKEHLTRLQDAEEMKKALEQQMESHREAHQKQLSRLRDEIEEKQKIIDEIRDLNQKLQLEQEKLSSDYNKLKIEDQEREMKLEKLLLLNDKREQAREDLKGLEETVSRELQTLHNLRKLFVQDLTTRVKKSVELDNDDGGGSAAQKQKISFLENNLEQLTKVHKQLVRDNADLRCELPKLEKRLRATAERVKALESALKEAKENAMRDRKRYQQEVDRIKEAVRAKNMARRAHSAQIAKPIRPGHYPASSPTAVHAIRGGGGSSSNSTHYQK

HeLa [7] = assay: Induction of monoastral spindle formation in human HeLa cells assessed as cells with misaligned chromosomes at 25 uM after 8 hrs by immunofluorescence assay; type: functional, cell-based
DU-145 [8] = assay: Selectivity ratio of GI50 for human DU145 cells to GI50 for human HT29 cells; type: functional
HeLa [9] = assay: Induction of monoastral spindle formation in human HeLa cells at 50 uM after 8 hrs by immunofluorescence assay; type: functional; in short: as §1
HeLa [10] = assay: Induction of monoastral spindle formation in human HeLa cells assessed as interphase cells with cortical MT bundles at 25 uM after 8 hrs by immunofluorescence assay; type: functional, cell-based

Cc1ccc2c(c1)-c1cc(C)nn1C(c1ccccc1F)N2 (stereo unspecified)
Activity (HeLa [1]): inactive
IC50 ([2]; read-out: IC50): 6.3 µM
inhibition ([3]; concentration not given here): 60%
GI50 (HT-29): inactive
IC50 [4]: Not Active
GI50 (DU-145 [5]): inactive
IC50 [6]: Not Active

COC(=O)c1c(NC(=O)c2ccccc2Br)sc(C)c1C
Activity (HeLa [7]): Active
inhibition [3]: inactive
GI50 (HT-29; HT-29, 48 h): 33.7 µM
GI50 (DU-145 [5]; DU-145, 48 h): > 100 µM

Cc1ccsc1CCN1C(=S)N(c2ccc(F)cc2)C(=O)C1CC(=O)Nc1ccc(F)cc1 (stereo unspecified)
Activity (HeLa [1]): Active
IC50 ([2]; read-out: IC50): 0.6 µM
inhibition ([3]; concentration not given here): 80%
GI50 (HT-29; HT-29, 48 h): 16.7 µM
IC50 [4]: Not Active
GI50 (DU-145 [5]; DU-145, 48 h): 31 µM
RatioGI50 (DU-145 [8]): 2
IC50 [6]: Not Active

COC(=O)c1c(C)oc2c1cc(NS(=O)(=O)c1ccc(C(=O)O)cc1)c1ccccc12
Activity (HeLa [1]): inactive
IC50 ([2]; read-out: IC50): 79.1 µM
inhibition ([3]; concentration not given here): 80%
GI50 (HT-29): inactive
IC50 [4]: Not Active
GI50 (DU-145 [5]): inactive
IC50 [6]: Not Active

COc1ccc(NC(=O)CC2C(=O)N(c3ccccc3)C(=S)N2CCc2sccc2C)cc1 (stereo unspecified)
IC50 ([2]; read-out: IC50): 2.4 µM
inhibition ([3]; concentration not given here): 60%
GI50 (HT-29; HT-29, 48 h): 19.6 µM
IC50 [4]: Not Active
GI50 (DU-145 [5]; DU-145, 48 h): 42.3 µM
RatioGI50 (DU-145 [8]): 2
IC50 [6]: Not Active

COc1ccc(N2C(=O)C(CC(=O)Nc3ccccc3)N(CCc3cccs3)C2=S)cc1 (stereo unspecified)
IC50 ([2]; read-out: IC50): 1 µM
inhibition ([3]; concentration not given here): 60%
GI50 (HT-29; HT-29, 48 h): 17.7 µM
IC50 [4]: Not Active
GI50 (DU-145 [5]; DU-145, 48 h): 34.3 µM
RatioGI50 (DU-145 [8]): 2
IC50 [6]: Not Active
Activity (HeLa [9]): 50%

Cc1ccc(-n2c(=O)[nH]c3c(C(N)=O)nc(-c4ccc(F)cc4F)nc32)cc1C
Activity (HeLa [1]): inactive
IC50 ([2]; read-out: IC50): 41.5 µM
inhibition ([3]; concentration not given here): 60%
GI50 (HT-29; HT-29, 48 h): 9.3 µM
IC50 ([4]; read-out: IC50): 50 µM
GI50 (DU-145 [5]; DU-145, 48 h): 8.7 µM
IC50 ([6]; read-out: IC50): 50 µM

Cc1cc(F)ccc1S(=O)(=O)N(C(=O)C1CCCCC1)c1ccc2oc(=O)sc2c1
Activity (HeLa [1]): inactive
IC50 [2]: Not Active
GI50 (HT-29; HT-29, 48 h): 19.4 µM
GI50 (DU-145 [5]; DU-145, 48 h): 41.2 µM

O=C(O)CSc1cc(NS(=O)(=O)c2ccc(C(=O)O)cc2)c2ccccc2c1O
IC50 [2]: Not Active
GI50 (HT-29; HT-29, 48 h): 4.4 µM
Activity (HeLa [10]): Active
GI50 (DU-145 [5]; DU-145, 48 h): 21 µM
